Measurements pooled from the literature.
Compare with care: the assays were run in different laboratories.
ST14: Suppressor of tumorigenicity 14 protein (ST14, Homo sapiens, UniProt Q9Y5Y6)
Integrin alpha-V/beta-6: Integrin alpha-V/beta-6 (Homo sapiens, UniProt P06756+P18564)
HTR7: 5-hydroxytryptamine receptor 7 (HTR7, Homo sapiens, UniProt P34969)
ERG11: Lanosterol 14-alpha demethylase (ERG11, Candida albicans, UniProt P10613)

Structure (SMILES) | target | read-out | action | method | quantity | result
CS(=O)(=O)N[C@@H](CCC(N)=O)C(=O)N[C@@H](Cc1ccccc1)C(=O)N[C@@H](CCCNC(=N)N)C(=O)c1nccs1 | ST14 | cell-free assay |  |  | Ki | 0.017 µM
C[C@@H](O)[C@H](NC(=O)C(C)(C)NC(=O)[C@@H](N)CS)C(=O)N[C@@H](CCCNC(=N)N)C(=O)NCC(=O)N[C@@H](CC(=O)O)C(=O)N[C@@H](Cc1cccnc1)C(=O)N1CC(F)(F)C[C@H]1C(N)=O | Integrin alpha-V/beta-6 | binding |  | BLI | Kd | 54.9 µM
CCCCC1CNC2CCc3ccc(OC)cc3C12 (racemic) | HTR7 | ligand displacement |  | radioligand | Ki | 0.586 µM
COCCC(=O)N[C@@H](CCC(N)=O)C(=O)N[C@@H](Cc1ccccc1)C(=O)N[C@@H](CCCNC(=N)N)C(=O)c1nc2ccccc2s1 | ST14 | cell-free assay |  |  | Ki | 0.00094 µM
OC(COc1ccc(-c2nnco2)cc1)CN1CCN(CC(O)COc2ccc(-c3nnco3)cc2)CC1 (centres unmarked) | ERG11 | enzyme activity | inhibitor | mass spectrometry | IC50 | > 50 µM
CC1=CC(=O)[C@@H](O)[C@]2(C)[C@H]3[C@@H](O)[C@H](O)[C@@]4(C)OC[C@@]35[C@@H](C[C@@H]12)OC(=O)[C@H](O)[C@]54O | Serine/threonine-protein kinase pim-1 (PIM1, Homo sapiens, UniProt P11309) | binding |  | SPR | Kd | 6.57 µM
O=S(=O)(c1ccc(OCC(O)CN2CCCC2)c(Cl)c1)c1ccc(OCC(O)CN2CCCC2)c(Cl)c1 (centres unmarked) | ERG11 | enzyme activity | inhibitor | mass spectrometry | IC50 | > 50 µM
COc1cc2c(cc1OC)CN(CCc1ccc(NC(=O)c3cccc4c(=O)c5cccc(OC)c5[nH]c34)cc1)CC2 | HTR7 | cell-free assay |  |  | Ki | 0.235 µM
CC(C)(NC(=O)[C@@H](N)CS)C(=O)N[C@@H](CO)C(=O)N[C@@H](CCCNC(=N)N)C(=O)NCC(=O)N[C@@H](CC(=O)O)C(=O)N[C@@H](Cc1c(F)c(F)c(F)c(F)c1F)C(=O)N1CCC(F)(F)C[C@H]1C(N)=O | Integrin alpha-V/beta-6 | binding |  | BLI | Kd | 70.4 µM
Cc1cc(O)c2c(=O)c3c(O)cc(O)c4c5c(O)cc(O)c6c(=O)c7c(O)cc(C)c8c1c2c(c34)c(c78)c65 | Calreticulin (CALR, Homo sapiens, UniProt P27797) | binding |  | MST | Kd | 3.68 µM
CCN1CCN(Cc2ccc(Nc3ncc(F)c(-c4cc(F)c5nc6n(c5c4)[C@H](C)CCC6)n3)nc2)CC1 | Multidrug and toxin extrusion protein 1 (SLC47A1, Homo sapiens, UniProt Q96FL8) | enzyme activity | inhibitor |  | IC50 | 0.0212 µM
